Converted amounts (≈) assume the structure as drawn.
Tests used:
[1] = system: human dermal fibroblast (HDF, human dermal cell line); experiment: MTT cytotoxicity assay, normal cells; type: cell-based; conditions: Homo sapiens, Fibroblast, 96 h, read-out: IC50 HDF
In short: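 Human dermal fibroblasts were maintained in DMEM with 10% FCS, 2 mM L-glutamine and 1% penicillin-streptomycin (37 °C, 5% CO2). They were seeded at 1 × 10^4 cells/ml, allowed to adhere overnight, then treated 96 h with serially diluted test compound (six final levels, 1–600) beside DMSO-matched vehicle and cisplatin controls. Then MTT 5 mg/ml was added for 4 h, formazan taken up in DMSO, and absorbance read at 540 nm, in triplicate. IC50 was fitted.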

[2] = system: glioblastoma (U-87 MG) cells; experiment: MTT cytotoxicity assay, U-87 MG; type: cell-based, human; conditions: for IC50: Homo sapiens, U-87 MG, 96 h, read-out: IC50 U87; for SI U87 (selectivity index): IC50 in HDF / IC50 in U87, 96 h
In short: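 U-87 MG cells were cultured in DMEM with 10% FCS, 2 mM L-glutamine and 1% penicillin-streptomycin at 37 °C, 5% CO2. Seeding was 1 × 10^4 cells/ml; after overnight adherence, test compound diluted in medium (six final levels, 1–600) was applied for 96 h alongside DMSO-matched and cisplatin controls. Read-out: MTT 5 mg/ml for 4 h, DMSO solubilisation, A540, in triplicate, IC50 fitted. SI = IC50 in HDF / IC50 in U87.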

[3] = system: breast cancer (MCF7) cells; experiment: MTT cytotoxicity assay, MCF7; type: cell-based, human; conditions: for IC50: Homo sapiens, MCF7, 96 h, read-out: IC50 MCF-7; for SI MCF-7 (selectivity index): IC50 in HDF / IC50 in MCF-7, 96 h
In short: (§1)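 Cells were grown in RPMI 1640 with 10% FCS, 2 mM L-glutamine and 1% penicillin-streptomycin at 37 °C under 5% CO2. They were seeded at 1 × 10^4 cells/ml, left overnight to adhere, and exposed 96 h to test compound diluted in medium (six final levels, 1–600), with DMSO-matched and cisplatin controls. MTT at 5 mg/ml was added for 4 h, formazan dissolved in DMSO, and A540 read, in triplicate. IC50 was fitted from the data. SI = IC50 in HDF / IC50 in this line.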

[4] = system: Escherichia coli (ATCC 25922); experiment: Micro-broth dilution assay; type: cell-based; conditions: ATCC25922, read-out: MIC EC
[5] = system: Pseudomonas aeruginosa (ATCC 13048); experiment: Micro-broth dilution assay; type: cell-based; conditions: ATCC13048, read-out: MIC PA
[6] = system: non-small cell lung cancer (A549) cells; experiment: MTT cytotoxicity assay, A549; type: cell-based, human; conditions: for IC50: Homo sapiens, A549, 96 h, read-out: IC50 A549; for SI A549 (selectivity index): IC50 in HDF / IC50 in A549, 96 h
In short: as §1

B. subtilis (ATCC 6633) [7] = experiment: Micro-broth dilution assay; type: cell-based; conditions: Bacillus subtilis, ATCC6633, read-out: MIC BS
[8] = system: Bacillus cereus (ATCC 11778); experiment: Micro-broth dilution assay; type: cell-based; conditions: ATCC11778, read-out: MIC BC
B. subtilis (ATCC 6633) [9] = experiment: Agar diffusion test, B. subtilis; type: cell-based; conditions: Bacillus subtilis, ATCC6633, read-out: Zone of inhibition BS
[10] = DPPH radical scavenging assay
[11] = ABTS radical scavenging assay
[12] = system: Bacillus cereus (ATCC 11778); experiment: Agar diffusion test, B. cereus; type: cell-based; conditions: ATCC11778, read-out: Zone of inhibition BC
[13] = system: Staphylococcus aureus (ATCC 10145); experiment: Micro-broth dilution assay; type: cell-based; conditions: ATCC10145, read-out: MIC SA
[14] = system: Gram-positive and Gram-negative bacterial test strains; experiment: Antibacterial activity, whole panel of test strains; type: cell-based
In short: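 Disc diffusion followed CLSI (2012). Test compound at 10, 50 and 100 μg/disc was loaded on 6-mm blank filter discs laid on Mueller Hinton agar seeded at 10^6 cells/ml. Strains were S. aureus ATCC 10145, B. cereus ATCC 11778, B. subtilis ATCC 6633, P. aeruginosa ATCC 13048 and E. coli ATCC 25922. Inhibition zones were recorded.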

[15] = system: cancer cell lines (U87, MCF-7 and A549) compared to normal cells (HDF); experiment: MTT cytotoxicity, cancer cell lines compared to normal cells; type: cell-based, human; conditions: 96 h treatment
In short: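 A549 and MCF7 grown in RPMI 1640, HDF and U87 in DMEM, each with 10% FCS, 2 mM L-glutamine, 1% pen-strep, 37 °C, 5% CO2. Cells at 1 × 10^4 cells/ml were adhered overnight, then exposed 96 h to test compound (final 1–600 […] in medium). Controls were blank, untreated, DMSO-matched and cisplatin (1–100 μM/mL). MTT 5 mg/ml for 4 h; DMSO-solubilised formazan read at 540 nm, triplicate. IC50 from curve fitting; selectivity index = HDF IC50 / cancer-line IC50.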

MIC [4]	MIC [5]	MIC (B. subtilis (ATCC 6633) [7])	MIC [8]	IC50 ± SD, DPPH [10]	IC50 ± SD, ABTS [11]	SMILES	IC50 [1]	IC50 [2]	SI U87 (selectivity index) [2]	IC50 [3]	SI MCF-7 (selectivity index) [3]	IC50 [6]	SI A549 (selectivity index) [6]	% inhibition ±SD, DPPH ([10]; 5 μg/ml)	% inhibition ±SD, DPPH ([10]; 10 μg/ml)	% inhibition ±SD, DPPH ([10]; 25 μg/ml)	% inhibition ±SD, DPPH ([10]; 50 μg/ml)	% inhibition ±SD, DPPH ([10]; 100 μg/ml)	% inhibition ±SD, ABTS ([11]; 5 μg/ml)	% inhibition ±SD, ABTS ([11]; 10 μg/ml)	further results
> 500 µg/mL	> 500 µg/mL	> 500 µg/mL	> 500 µg/mL	18.5 ± 1.6 µg/mL (≈ 32.1 µM)	24.2 ± 1.0 µg/mL (≈ 42 µM)	COC(=O)c1cn(C2CC2)c2cc(N3CCN(C(=O)c4c(C)nnn4-c4ccc([N+](=O)[O-])cc4)CC3)c(F)cc2c1=O [Compound 6e, methyl 7-(4-(1-(4-nitrophenyl)-4-methyl-1H-1,2,3-triazole-5-carbonyl)piperazin-1-yl)-1-cyclopropyl-6-fluoro-4-oxo-1,4-dihydroquinoline-3-carboxylate]	83 ± 5.8 µM	45 ± 7.1 µM	1.8	58.6 ± 5.9 µM	1.4	79 ± 4.7 µM	1.1	17.1 ± 0.6%	33.8 ± 0.5%	54.5 ± 0.4%	60.7 ± 0.8%	67.9 ± 0.6%	14.9 ± 1.4%	37.0 ± 0.2%	zone of inhibition at 100 µg/disc (B. subtilis (ATCC 6633) [9]): 9.6 ± 0.6 mm; zone of inhibition at 300 µg/disc (B. subtilis (ATCC 6633) [9]): 13.1 ± 0.3 mm; zone of inhibition at 500 µg/disc (B. subtilis (ATCC 6633) [9]): 14.3 ± 0.6 mm; % inhibition ±SD, ABTS ([11]; 25 μg/ml): 50.3 ± 0.5%; % inhibition ±SD, ABTS ([11]; 50 μg/ml): 71.2 ± 0.2%; % inhibition ±SD, ABTS ([11]; 100 μg/ml): 74.3 ± 0.4%; zone of inhibition at 100 µg/disc [12]: 10.3 ± 0.6 mm; zone of inhibition at 300 µg/disc [12]: 11.3 ± 0.6 mm; zone of inhibition at 500 µg/disc [12]: 13.3 ± 0.6 mm; MIC [13]: > 500 µg/mL
> 500 µg/mL	> 500 µg/mL	> 500 µg/mL	> 500 µg/mL	56.2 ± 2.1 µg/mL (≈ 102 µM)	39.2 ± 2.1 µg/mL (≈ 71.5 µM)	COC(=O)c1cn(C2CC2)c2cc(N3CCN(C(=O)c4c(C)nnn4-c4ccc(F)cc4)CC3)c(F)cc2c1=O [Compound 6f, methyl 7-(4-(1-(4-fluorophenyl)-4-methyl-1H-1,2,3-triazole-5-carbonyl)piperazin-1-yl)-1-cyclopropyl-6-fluoro-4-oxo-1,4-dihydroquinoline-3-carboxylate]	142 ± 4.1 µM	7.9 ± 2.3 µM	18	10.6 ± 3 µM	13.3	104 ± 4.5 µM	1.4	10.6 ± 0.9%	20.7 ± 0.8%	39.5 ± 0.5%	48.9 ± 0.4%	66.9 ± 0.3%	13.3 ± 0.6%	29.7 ± 0.7%	antibacterial activity in words [14]: deprived of any antibacterial activity; cytotoxic / anti-proliferative activity in words [15]: significant cytotoxic activity against only U-87 and MCF-7 cancer cell lines; % inhibition ±SD, ABTS ([11]; 25 μg/ml): 46.1 ± 0.1%; % inhibition ±SD, ABTS ([11]; 50 μg/ml): 54.1 ± 0.7%; % inhibition ±SD, ABTS ([11]; 100 μg/ml): 64.2 ± 0.4%; MIC [13]: > 500 µg/mL
–	–	–	–	5.2 ± 0.3 µg/mL (≈ 20.8 µM)	2.7 ± 0.2 µg/mL (≈ 10.8 µM)	Cc1c(C)c2c(c(C)c1O)CCC(C)(C(=O)O)O2 (stereo not shown) [Trolox®, reference compound]	–	–	–	–	–	–	–	–	–	–	–	–	–	–	–
